The EternaBench riboswitch data

System: MS2 coat protein
Assay: apparent Kd, MS2 coat protein; higher = weaker binding; RNA-MaP array; FMN 200 µM where present
How it was run: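 The titrant was SNAP-549-labelled MS2 coat protein, run from 0.7 or 1.5 nM in doubling steps to 3 µM. It was applied to designs transcribed by stalled E. coli RNA polymerase on Illumina sequencing-chip clusters, without ligand first and then with constant ligand, in 100 mM Tris-HCl pH 7.5, 80 mM KCl, 4 mM MgCl2, BSA, DTT, yeast tRNA and Tween-20. The apparent Kd is the median of filtered per-cluster binding-curve fits, with green signal normalised to red-channel RNA signal and control-cluster median Fmax.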

[1] = designed as: OFF switch for flavin mononucleotide, no ligand
[2] = ligand present: flavin mononucleotide, designed as: OFF switch for flavin mononucleotide
[3] = designed as: ON switch for flavin mononucleotide, no ligand
[4] = ligand present: flavin mononucleotide, designed as: ON switch for flavin mononucleotide

Sequence	apparent Kd [1]	apparent Kd [2]	apparent Kd [3]	apparent Kd [4]
CCUUCACAUGAGGAUCACCCAUGUGAGGAUAUCCUGCGAGGAUCAAAAGAUCCUCGUGGGAGAAGGCACAUGGA	110 nM	180 nM		
AAAAUAAAAAGGCAGGAUAUCCAAAAUAAAACAUGAGGAUCACCCAUGUAAAUAAAAAUAAAGUGGGAGAAGGGUUAAAAAUAAAA			58.3 nM	45.3 nM
UCAUUUCAGUAAGGAUAUUAAAACAUGACGAUACAUGAGGAUCACCCAUGUUAAGAAGGUACUAAUACAAAUAAUGCAUUGUUC	14.7 nM	15.5 nM		
CCUCAGUAAGGAUAUCAGCUUAGUAGGUUGGUAAUGAGAGCUGAGAAGGUACAUGAGGAUCACCCAUGUUAGUU	26.1 nM	80.8 nM		
ACUAGAUGAGGAUAUGCAUGUUUUCGUGUUCUUCUAGAUUAACAUGAGGAUCACCCAUGUAGAAGGCGUCAUAU	48.4 nM	134 nM		
UUAGUGGUAGGAUAUCACCCAGGUUACAUGAGGAUCACCCAUGUGACUCAGCAGGCCAAGUGAGAAGGGCUGCUCC	22.3 nM	20 nM		
AUUUUGUCAGGAUAUGAGUAGUAGGACGAAAGUGUUAUUAUUUAGAAGGGACAUGAGGAUCACCCAUGUUUUCC	12.7 nM	16.7 nM		
GUUACAUGAGGAUCACCCAUGUAUGUGUGGGAGUAAGUGUCUUAGGAUAUCUAUUAGUUAAAUUAAGAGAAGGAAGAUUGUUGU			119 nM	127 nM
ACAGCGUGAGGAUAUACAUGAGGAUCACCCAUGUAUGGCAGGUUAUCCUGUCGUGAGUGUAGAAGGCACGCUGU	17.4 nM	58.9 nM		
GGGCACAUCGGAGGAUAUCAUGUAAAUACAUGAGGAUCACCCAUGUCGAUGGAGACAUCGGAGAUUGAGAAGGCCGAUGUACCG			191 nM	9.02 nM
UUUUUGUCAGGAUAUGAUUAGAUCUACUUCGGUAGAUCUAAUCAGAAGGGACAUGAGGAUCACCCAUGUAGUUU	36.5 nM	141 nM		
UUUAUAAAGGUAGGAUAUUGUAUUAUAAUUAAAUAAGAAGGAUCACACAUGAGGAUCACCCAUGUAUGAGGAUCACCCAUGUAU	15.7 nM	14.4 nM		
CCUCCCUGAGGAUAUCCACCCUCAUACAUGAGGAUCACCCAUGUUCAUCCGUGGCUACCCGGAGAAGGCAGCUCUC	44.9 nM	41.8 nM		
AAUGUGUCAGGAUAUUGUUAGUUUAGUUGUUUGUAUUAGUUCGAGAAGGGACAUGAGGAUCACCCAUGUUGUAA	40.1 nM	31.9 nM		
CGUAGGAUCCAGAAGGCAUGAACAUGAGGAUCACCCAUGUCAAAAUACAUGAGGAUAUGGAUCCUACGAAAAGUGCGAAAGCAC			5.11 nM	4.38 nM
UAAAAGUUAGGAUAUACAUGAGGAUCACCCAUGUCGCGGAACCGCGGCGAUUACUCCUGUAGAAGGAACAUCGU	165 nM	291 nM		
ACAUGAGGAUCUCCCAUGUAAAAUUAGGAUAUAUAACUACACAUGAGGAUCACCCAUGUUUAACCGUAGAAGGGAUAAAUAAUU			986 nM	1020 nM
UACAGCUUGACAGGAUAUACAUCACUGCGAAAGCAGUGUAUCUUAAUAACAUGAGGAUCACCCAUGUAGAAGGGUCGAGCUGUA	19.8 nM	35.9 nM		
UGGAGGUCAGGAUAUGCAUGGCGGGACUUGCGUCGUGGCGUGCAGAAGGGACAUGAGGAUCACCCAUGUGGAGG	124 nM	121 nM		

Sequence	apparent Kd [1]	apparent Kd [2]	apparent Kd [3]	apparent Kd [4]
UAUAUAAUAAGAGCUGGAAACUCAACAUGAGGAUCACCCAUGUAGGAUAUCAGCACGAUAAGUGCUGAGAAGGACAACCAGCUC	19.9 nM	23.3 nM		
AAGGUACGAGGAUAUACAUAGAUACAGAUACAUGUGGAUGUACAUGAGGAUCACCCAUGUAGAAGGCGUAUAUA	300 nM	318 nM		
UCGCUGCGAGGAUAUACAUGAGGAUCACCCAUGUACGGGUCCGGGUCUUCGUCCAUUGGUAGAAGGCGCAGUGA	23.1 nM	204 nM		
UGAGCCUCGUGAGGAUAUACAUGAGGAUCACCCAUGUAAUAGGAUGAACGGAGGAAACUCCGAAUGUAGAAGGCACGAGGCUCA	77.7 nM	664 nM		
GUCAGCUCGUCAGGAUAUACGUCACUGCUUCGGCAGUGUGGUAAGAUCACAUGAGGAUCACCCAUGUAGAAGGGACGAGCUGAU	12.3 nM	291 nM		
AAUUAUUUACAGAAGGAGUUAAAAGGAGUAUUACUAGGAUAUGUUCACAUGAGGAUCACCCAUGUCAUAUUGGGAUUUAUUUUU	22.5 nM	22.6 nM		
AAUUCACAUGAGGAUCACCCAUGUCAGGAUAUGGUUUCACGUUUUUCUUUGCUUGAGGCCAGAAGGGACAGCUA	62.8 nM	68.5 nM		
GCUGGACGAGGAUAUACAUAACGUGCUUCGGCACGAGAUCUACAUGAGGAUCACCCAUGUAGAAGGUGUCCAGC	13.7 nM	16.2 nM		
AGGUGUCCUGAGAAAUUUCUCCACAUGAGGAUCACCCAUGUAGAGGAUAUCGACGCUGUGCGGUUCGAGAAGGCUACACUAAUU	6.54 nM	22.7 nM		
UUCCGCGUUGUAAGGAUAUCUAAUUCUUAUGAAAUAGAGAAGGUACAUGAGGAUCACCCAUGUACUUGGGACUA	18.7 nM	22.4 nM		
CGAGCCUAUGUAAGGAUAUCACGAUAAAACCAGCGUGAGAAGGUACAUGAGGAUCACCCAUGUUCACGACUGGC	13.9 nM	14.7 nM		
ACGAAGAUACAGAAGGGUAAAUUAGUUAAUUAUAAUUUGGUUAUGCACUACAGGAUAUGUUAUACAUGAGGAUCACCCAUGUUC			18.2 nM	13.7 nM
AUUUAUGGCCAGAAGGACAUGAGGAUCACCCAUGUAGGAUAUGGACGAUUUUGCUCGGCGGUUUGUUUAGGAAGCACCGGUGAU			21.5 nM	7.6 nM
UUUGUUGUUGUGAGGAUAUCGUAGUUAUUUUGUAACGAGAAGGCACAUGAGGAUCACCCAUGUUUUUUGAUGGU	22.7 nM	90 nM		
GACUUGCGCACAGGAUAUCCACGGAGCGGACGUGGAGAAGGGUGACAUGAGGAUCACCCAUGUACGUAAGUCUGGAUCACAUCC			41.8 nM	19.5 nM
AUUGUUAAGGUAGGAUAUAGUAAAAUGAUUUAAUUAGAAGGAUCUCACAUGAGGAUCACCCAUGUAAGAGGAUCACCCAUGUAU	12.9 nM	9.73 nM		
GUGAGUAGUCAGGAUAUGCUGUACAAAAGUACAGCAGAAGGGAUUACAUGAGGAUCACCCAUGUUUUCUUCAUG	83.5 nM	564 nM		
GAAAAACAUGAGGAUCACCCAUGUGAGAAUAUGGGAGGAUAUUCAAAGACGAAAGUCAAAGAAGAAGGCCUAAAAG			153 nM	37.4 nM
AUUUAUGUCAAAGGAUAUAUAAAUAAAUUUAUAACAUGAGGAUCACCCAUGUACUUUAGUAUGAGGUAGAAGGUUGAUAAGAGU			47.6 nM	35.6 nM

Sequence	apparent Kd [1]	apparent Kd [2]	apparent Kd [3]	apparent Kd [4]
CGUUGGUCAGGAUAUGGUGGGCUGGUGAGAGGGCCGGGUGGCUAGAAGGGACAUGAGGAUCACCCAUGUACGGC	40.4 nM	28.2 nM		
GAAUUCGCAUGAGGAUAUGCACUCAUUUCAUGUGCAGAAGGUAUUUCAUUAGACAUGAGGAUCACCCAUGUAUUGGUCAAUAAC			19.1 nM	16.1 nM
GGAUCCUGGGUCAGGAUAUGCUGACAGCUUUGUCAGCAGAAGGGACAUGAGGAUCACCCAUGUGCUCGGUUUUG	10.1 nM	18.1 nM		
UACAUGAGGAUCACCCAUGUUUUGUCGUGUAUGGUAUUUAUCUAGGAUAUCAAUCUAUUAAUUUAUGAGAAGGAGAAUAUUAAU	35.5 nM	39.7 nM		
CUUAUGUGAGGAUAUCAGUAGUGAUACGAUAGUAUUACUGCUGAGAAGGCACAUGAGGAUCACCCAUGUUCCUU	26.1 nM	51.9 nM		
AUAAUGUAAGGAUAUAUGAAUCACGGUGAUACACCGUGAAGAUAGAAGGUACAUGAGGAUCACCCAUGUAGGGC	50.5 nM	220 nM		
AGAUGUGAACAUGAGGAUCACCCAUGUGACUAGGUUUAUUUCAGAAGGCAUUUAUAGAGAUUAUAUGAGGAUAUGAAGUUUUAA			12.4 nM	6.45 nM
GGAAAUUAGCAAGGAUAUCGGCUCACUAUUACUUUAUGCCCUAGGACAUGAGGAUCACCCAUGUACGAGAAGGUGCUAACUACA	28.5 nM	31.1 nM		
UGACGGAGCUGAGGAUAUUACAUGAGGAUCACCCAUGUAAGUCUCCAGGAAACUGGAGACAAAUGUAAGAAGGCAGCUCCGUCA	18.7 nM	27.9 nM		
AAUUGAAACGUAGGAUAUCGCUAUAAAUUAACACGAGAAGGACGUACAUGAGGAUCACCCAUGUUAAAUGGUGUAGUUUAGUUG	32.8 nM	95.5 nM		
GAUCAACAUGAGGAUCACCCAUGUGAGGAUAUGUAUCAUAGAUCUUCGGAUCUAUGAUACAGAAGGCAUGUGAA	76.1 nM	101 nM		
AAGAGCGAUUCUCCCUUCCUACAUGAGGAUCACCCAUGUACGAGAAGGCGCCGUUUAUACAACGGUGAGGAUAUCGUGCGUUAC	4.49 nM	4.7 nM		
AGAAAGAAGCAAGGAUAUUGUAAGGUUAAUGUACAAGAAGGUGCUGUUUAUGUCUCUUAACAUGAGGAUCACCCAUGUAUUGGU			52.6 nM	44.1 nM
UUGGCACAUGAGGAUCACCCAUGUUAGGAUAUUGUGGCAGAAACAGCUGGGAAACGCACGAGAAGGGACACAUA	33.4 nM	38.5 nM		
AGUGUGUGGCAGGAUAUGCGAUUUGUCGGUGUUGCAGAAGGGUCUACAUGAGGAUCACCCAUGUGUGCGGUUGA	184 nM	309 nM		
CCUCCACAUGAGGAUCACCCAUGUCACACUCCGUCAGGAUAUAGCCUGCAUCCGCUGUGGCUAGAAGGGACUGCUG			332 nM	303 nM
GUAGCAAUCGGAGGAUAUUCAUUAAACAUGAGGAUCACCCAUGUUAAUUUGGGAGAAGGCCGAUUGCUACAAGAGCGAAAGCUC			7.23 nM	4.66 nM
AAUCCACAUGAGGAUCACCCAUGUGAGGAUAUGAUACUAUGUACUUCGGUACAUAGUAUCAGAAGGCACAGGUC	23.6 nM	51.6 nM		
